Screening data from PubChem.
The list is not random: actives were taken first. Their share in the collection is about 3.7%.
Cl transport mod: modulators of human KCC2 chloride dependent transport. KCC2 cells, thallium flux FluoZin-2 fluorescence. Q9H2X9. 190,000 compounds, 2.2% hits. B-score of Tl+ flux slope (higher = more flux/activation; lower = inhibition) at 10 µM;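 active = thallium flux slope and its plate-corrected score both differing from the plate sample mean at a set confidence after two filtering rounds, in either direction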;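 also: slope of fluorescence scaled to starting intensity during 10 to 20 s after thallium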
DTT redox prof: compounds producing H2O2 with reducing agent – biochemical, NIH compound library profiling, artefact control for MLSCN library redox annotation, primary screen; DTT-dependent redox cycling H2O2, phenol red/HRP absorbance; 100% = 100 µM peroxide control, 0% = buffer; 200,000 compounds, 0.03% hits; AID 878; activation, % at 10 µM;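 active = activation of at least 50% relative to the plate's high and low controls in the primary single-dose screen; inactive = activation below 50%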;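 also: compound incubated with DTT at 0.8 mM final as the reducing agent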
ROMK mod: human ROMK K+ channel modulation, primary screen; B-score at 10 µM; 130,000 compounds, 2% hits; Tet-inducible ROMK, thallium flux fluorescence; actives lie on both sides; P48048;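 active = signal ratio slope over the read window, or its plate-corrected B-score, at least 3 SD from the plate mean, either direction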;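 also: B-score of the F/F0 ratio slope over 7 to 12 s after thallium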
Target sequence (P48048 whole entry, looked up): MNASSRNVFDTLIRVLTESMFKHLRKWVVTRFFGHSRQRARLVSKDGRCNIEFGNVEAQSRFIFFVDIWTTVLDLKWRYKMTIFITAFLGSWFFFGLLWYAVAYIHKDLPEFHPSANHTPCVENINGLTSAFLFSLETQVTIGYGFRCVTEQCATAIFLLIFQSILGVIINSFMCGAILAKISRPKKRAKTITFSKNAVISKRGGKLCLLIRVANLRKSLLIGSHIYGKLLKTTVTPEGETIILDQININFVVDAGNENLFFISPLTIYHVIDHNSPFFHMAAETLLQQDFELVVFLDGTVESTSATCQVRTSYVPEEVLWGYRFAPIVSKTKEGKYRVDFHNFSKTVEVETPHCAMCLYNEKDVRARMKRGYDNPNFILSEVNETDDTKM
b-catenin transl: alters nuclear translocation of beta-catenin in HeLa cells; immunofluorescence imaging; nuclear translocation activity, % at 5 µM; 190,000 compounds, 0.3% hits; AID 1665;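 active = nuclear translocation activity above 50% at 5 µM, with a well cell count of 50 or more; inconclusive = wells under 50 cells across six images, flagged as toxic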;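 also: per-cell ratio of nuclear to cytoplasmic median beta-catenin stain intensity; plate controls were DMSO negative control for no effect and GSK-3 inhibitor IX positive control for full effect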
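Test system: human HeLa cells, native beta-catenin. Compound dosing: 5 µM primary single dose, 0.1% DMSO, 0.02–20 µM confirmation series. Incubation: compound exposure 24 h at 37°C. Detection: beta-catenin immunostaining with DAPI counterstain, 20x imaging, 6 fields/well. Read-out basis: Nuclear/cytoplasmic beta-catenin signal ratio, % activation.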
MT stabilize HCS: microtubule stabilization, imaging screen; 200,000 compounds, 0.83% hits; AID 2205; % tubulin-high responders, % at 10 µM; HeLa tubulin immunostaining HCS, 24 h; share of cells brighter than vehicle mean+2SD;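 active = plate Z-score above 3 for both tubulin-high and condensed-nucleus cell shares, with cell loss under 80%, at 10 µM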;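 also: anti alpha tubulin signal scored within the nucleus-defined area of each cell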
KCC2 sec1: KCC2 (human) modulation, secondary assay; HEK293-KCC2, thallium flux, FluoZin2 fluorescence; active compounds read high; AID 1713; shares compounds with Cl transport mod; 3,700 compounds, 15% hits; normalised thallium flux (F/F0 slope) at 10 µM;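 active = thallium flux slope above the same plate's solvent-only control mean plus 3 SD; inconclusive = the two replicate wells disagree; inactive = no significant difference from solvent-only control wells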
KCC2 bumet counter: bumetanide-insensitive thallium flux in KCC2 cells with ouabain, counter-screen; shares compounds with Cl transport mod; HEK293-KCC2 + bumetanide/ouabain, thallium flux FluoZin2; active compounds read high; normalized thallium flux at 10 µM; 3,700 compounds, 49% hits; AID 1714;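 active = thallium entry rate above the same plate's blocked-transporter control wells by more than 3 SD; inconclusive = the two repeat wells disagree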;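 also: raw slope of fluorescence over initial fluorescence between 10 and 20 s after thallium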
KCC2 sec2: confirmation of human KCC2 transport modulators | shares compounds with Cl transport mod | HEK293-KCC2, thallium flux FluoZin2 fluorescence; actives lie on both sides; F/F0 rise rate, 10–20 s post-thallium | normalized thallium flux at 10 µM | 3,700 compounds, 23% hits | AID 1715;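 active = thallium flux slope more than 3 SD above or below the plate's solvent-only control mean, mostly below; inconclusive = the two repeat wells disagreed; inactive = no significant shift from solvent-only controls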;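 also: raw slope with 0.1% DMSO as baseline and bumetanide as block control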
HEK counter1: parental HEK flux effect, counter-screen. shares compounds with Cl transport mod. HEK293 parental cells, thallium flux FluoZin2, ouabain; baseline-ratio fluorescence slope, 10–20 s after thallium. thallium flux rate (normalised fluorescence) at 10 µM. 3,700 compounds, 46% hits;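 active = thallium flux rate significantly above the same plate's solvent-only control wells, beyond their mean plus 3 SD; inconclusive = the two replicate wells gave conflicting results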
KCC2 retest ouab: confirmation of human KCC2 modulators with ouabain; shares compounds with Cl transport mod; HEK293-KCC2, thallium flux FluoZin2 fluorescence; bidirectional: low = inhibitor, high = activator; raw Tl+ flux slope (below DMSO = inhibition, above = activation) at 10 µM; 3,700 compounds, 48% hits;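 active = thallium flux slope beyond 3 SD from same-plate DMSO control mean in most replicates, usually higher, sometimes lower; inconclusive = repeat tests gave conflicting results; inactive = no significant difference from controls in most replicates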;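 also: slope of initial-normalized fluorescence between seconds 10 and 20 after thallium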
HEK293 Tl flux2: counter-screen for KCC2 modulators: effect in parental HEK293 cells; AID 1718; thallium flux FluoZin-2 fluorescence slope; thallium flux slope at 10 µM; shares compounds with Cl transport mod; 3,700 compounds, 33% hits;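 active = thallium flux slope above the same plate's solvent-control mean plus 3 SD in both duplicate wells; inconclusive = duplicate wells that disagreed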;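 also: run without ouabain in cells lacking the KCC2 cotransporter; slope of fluorescence scaled to its starting value between 10 and 20 s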
* = called active by the depositor; ? = inconclusive; . = no result shown.

SMILES	Cl transport mod	DTT redox prof	ROMK mod	b-catenin transl	MT stabilize HCS	KCC2 sec1	KCC2 bumet counter	KCC2 sec2	HEK counter1	KCC2 retest ouab	HEK293 Tl flux2
C/C(N)=C(/C#N)C(=O)COC(=O)c1ccc(C#N)cc1	0.0977	-0.4	0.807	-1.4	1.2	.	.	.	.	.	.
COC(=O)c1ccc(NC(=S)NC(=O)c2c(-c3ccccc3)noc2C)cc1	16.7*	.	.	-5.2	.	0.0123	0.0232*	0.0356	?	0.0489*	0.0123
CC(NC(=O)c1ccccc1)C(c1cccs1)N1CCOCC1 (stereo not drawn)	.	-0.6	.	0.9	2.6	.	.	.	.	.	.
O=C(Nc1nnc(-c2ccc(F)cc2)o1)c1cccc([N+](=O)[O-])c1	48.1*	-0.3	-1.65	-1.7	1.5	0.0329*	0.0902*	0.0437*	?	0.0722*	0.0229*
CCOC(=O)c1sc2nc[nH]c(=O)c2c1C	5.81*	0.1	-0.0715	.	1.1	0.00844	0.00644	0.0301	0.00755	0.0234	?
O=C(NC(=S)Nc1cccc2cccnc12)c1cccs1	2.83*	-1.0	1.07	1.2	2.4	0.00759	0.00959*	0.0319	?	?	0.00979
Cc1cc(/C=N/NC(N)=S)c(C)n1-c1cccc(Cl)c1	-0.552	0.3	2.21	-2.0	2.6	.	.	.	.	.	.
CCCC/C(O)=C1\C(=O)CC(C)(C)CC1=NCCCCCC(=O)O	-1.32	-0.8	-0.0702	-0.1	2.0	.	.	.	.	.	.
CC(=O)N1CCCc2cc(S(=O)(=O)CCC(=O)N3CCN(c4cccc(C)c4)C(C)C3)ccc21 (stereo not drawn)	-3.63*	-2.1	.	.	5.5	0.00764	0.00494	0.0261	0.00728	0.0185	0.01
O=C(O)c1cccc(-n2cccc2/C=C/[N+](=O)[O-])c1	-3.08	.	.	-0.5	.	.	.	.	.	.	.
Cc1nc(NC(=O)c2ccco2)sc1C(=O)Nc1ccc(Br)cc1	-5.26*	1.6	.	-0.4	6.4	0.00645	0.00464	?	0.00735	0.0173	0.0112
CCc1ccc(NC(=O)CCNS(=O)(=O)c2cccc3nsnc23)cc1	-1.26	-0.2	-0.106	1.9	1.0	.	.	.	.	.	.
S=C1NCCOCCNC(=S)NCCOCCOCCN1	1.04	-0.6	0.177	-0.3	0.9	.	.	.	.	.	.
Cn1c(C(C)(O)C(O)c2ccccc2)nc2ccccc21 (stereo not drawn)	-0.00775	0.0	-0.668	-1.6	4.5	.	.	.	.	.	.
CCC(c1nnnn1Cc1cccs1)N1CCN(c2nc3ccccc3s2)CC1 (stereo not drawn)	-3.99*	-0.5	.	-0.2	4.6	0.00687	0.00412	?	0.00633*	0.0138*	0.0113
O=C(Nc1ccc2ccccc2c1)C(=O)C1C(=O)Nc2ccccc21 (stereo not drawn)	25.1*	.	.	-1.3	.	?	0.0225*	?	0.0176*	0.0215	0.0174*
CC(Cc1cccs1)NC(=S)Nc1ccc(Cl)c(Cl)c1 (stereo not drawn)	6.7*	-0.7	.	.	3.0	0.00694	0.0191*	0.0282	0.00843*	0.0207*	?
CC(=O)Nc1ccc(OCC(O)CNC2CCCC2)cc1 (stereo not drawn)	.	-4.4	0.833	1.9	4.1	0.00771	?	0.0292	?	0.0181	0.0108
